Test results published in ChEMBL document CHEMBL1152612, “Ursolic acid derivatives induce cell cycle arrest and apoptosis in NTUB1 cells associated with reactive oxygen species” (Bioorg Med Chem, 2009).
Active and inactive are the calls of the source. The rule behind the calls is not given here.

Experiments:
[1] = Cell cycle arrest in human NTUB1 cells assessed as accumulation at S phase at 20 uM after 24 hrs using propidium iodide staining by flow cytometry; assay type: functional, cell-based
Summary of the method: (§1)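 NTUB1 cells plated at 8 × 10⁵ per 10 cm dish and exposed to compound for 24 or 48 h; untreated controls got medium alone. Cells trypsinized, PBS-washed and fixed overnight in ice-cold MeOH at −20 °C, then stained with 50 µg/mL propidium iodide plus RNase A. DNA content was read by flow cytometry, with apoptosis taken as sub-G1 accumulation. Three independent experiments.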

[2] = Induction of apoptosis in human NTUB1 cells assessed as accumulation at subG1 phase at 20 uM after 48 hrs using propidium iodide staining by flow cytometry; assay type: functional; summary of the method: as §1
[3] = Induction of apoptosis in human NTUB1 cells assessed as accumulation at subG1 phase at 50 uM after 24 hrs using propidium iodide staining by flow cytometry; assay type: functional; summary of the method: as §1
[4] = Cell cycle arrest in human NTUB1 cells assessed as accumulation at G1 phase at 20 uM after 24 hrs using propidium iodide staining by flow cytometry; assay type: functional, cell-based; summary of the method: as §1
[5] = Cell cycle arrest in human NTUB1 cells assessed as accumulation at G2/M phase at 50 uM after 24 hrs using propidium iodide staining by flow cytometry; assay type: functional, cell-based; summary of the method: as §1
[6] = Cell cycle arrest in human NTUB1 cells assessed as accumulation at S phase at 20 uM after 48 hrs using propidium iodide staining by flow cytometry; assay type: functional, cell-based; summary of the method: as §1
[7] = system: NTUB1; test: Increase in intracellular reactive oxygen species level in human NTUB1 cells at 20 uM after 48 hrs in presence of 1 mM N-acetyl-cysteine by DCFH-DA staining; assay type: functional, cell-based
Summary of the method: (§2)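 NTUB1 cells treated for 24 or 48 h, with or without 1 mM N-acetylcysteine. DCFH-DA (10 µM) added 30 min before harvest; cells then trypsinized, PBS-washed, and DCF green fluorescence read at once by flow cytometry through a 525 nm band-pass filter. Three independent experiments.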

[8] = Cell cycle arrest in human NTUB1 cells assessed as accumulation at G2/M phase at 50 uM after 48 hrs using propidium iodide staining by flow cytometry; assay type: functional, cell-based; summary of the method: as §1
[9] = Cell cycle arrest in human NTUB1 cells assessed as accumulation at G1 phase at 20 uM after 48 hrs using propidium iodide staining by flow cytometry; assay type: functional, cell-based; summary of the method: as §1
[10] = Cell cycle arrest in human NTUB1 cells assessed as accumulation at G2/M phase at 20 uM after 24 hrs using propidium iodide staining by flow cytometry; assay type: functional, cell-based; summary of the method: as §1
[11] = Cell cycle arrest in human NTUB1 cells assessed as accumulation at G1 phase at 50 uM after 24 hrs using propidium iodide staining by flow cytometry; assay type: functional, cell-based; summary of the method: as §1
[12] = Induction of apoptosis in human NTUB1 cells assessed as accumulation at subG1 phase at 20 uM after 24 hrs using propidium iodide staining by flow cytometry; assay type: functional; summary of the method: as §1
[13] = system: A549; test: Cytotoxicity against human A549 cells at 50 uM after 72 hrs by MTT assay; assay type: functional, cell-based
Summary of the method: (§3)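 Cells grown in RPMI 1640 with 10% FBS, penicillin/streptomycin and 2 mM L-glutamine at 37 °C under 5% CO₂. Seeded 1800 cells/well, left overnight, then given graded compound concentrations for 72 h; compounds diluted from DMSO, 0.1% DMSO in medium and in controls. MTT 2 mg/mL in PBS for 3 h, formazan dissolved in DMSO, absorbance 540 nm. Viability given as % of control; IC50 by median-effect analysis, mean ± SD.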

[14] = system: NTUB1; test: Increase in intracellular reactive oxygen species level in human NTUB1 cells at 50 uM after 48 hrs in presence of 1 mM N-acetyl-cysteine by DCFH-DA staining; assay type: functional, cell-based; summary of the method: as §2
[15] = Cell cycle arrest in human NTUB1 cells assessed as accumulation at S phase at 50 uM after 48 hrs using propidium iodide staining by flow cytometry; assay type: functional, cell-based; summary of the method: as §1
[16] = biological target: Tubulin (Homo sapiens) (UniProt P68371+Q9H4B7+P0DPH7+P68366+Q13509+Q71U36+P04350+Q3ZCM7+P07437+P68363+Q9BQE3+Q6PEY2+Q13885+Q9BVA1+Q9BUF5); test: Inhibition of tubulin polymerization in human NTUB1 cells assessed as blockade of microtubule assembly at 50 uM by indirect immunofluorescence staining; assay type: cell-based
Summary of the method: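 NTUB1 cells on coverslips were treated for 24 h, then fixed in 2% formaldehyde/PBS for 20 min and in cold methanol (−20 °C) for 3 min. Stained with anti-α-tubulin monoclonal antibody for 3 h at room temperature, then rhodamine-conjugated secondary antibody for 1 h in the dark. Mounted in 80% glycerol/PBS and examined by fluorescence microscopy.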

[17] = Cell cycle arrest in human NTUB1 cells assessed as accumulation at G1 phase at 50 uM after 48 hrs using propidium iodide staining by flow cytometry; assay type: functional, cell-based; summary of the method: as §1
[18] = system: NTUB1; test: Increase in intracellular reactive oxygen species level in human NTUB1 cells at 50 uM after 24 hrs by DCFH-DA staining; assay type: functional, cell-based; summary of the method: as §2
[19] = system: NTUB1; test: Increase in intracellular reactive oxygen species level in human NTUB1 cells at 50 uM after 24 hrs in presence of 1 mM N-acetyl-cysteine by DCFH-DA staining; assay type: functional, cell-based; summary of the method: as §2
[20] = system: NTUB1; test: Increase in intracellular reactive oxygen species level in human NTUB1 cells at 50 uM after 48 hrs by DCFH-DA staining; assay type: functional, cell-based; summary of the method: as §2
[21] = system: NTUB1; test: Increase in intracellular reactive oxygen species level in human NTUB1 cells at 20 uM after 24 hrs by DCFH-DA staining; assay type: functional, cell-based; summary of the method: as §2
[22] = Cell cycle arrest in human NTUB1 cells assessed as accumulation at S phase at 50 uM after 24 hrs using propidium iodide staining by flow cytometry; assay type: functional, cell-based; summary of the method: as §1
[23] = Induction of apoptosis in human NTUB1 cells assessed as accumulation at subG1 phase at 50 uM after 48 hrs using propidium iodide staining by flow cytometry; assay type: functional; summary of the method: as §1
[24] = system: PC-3; test: Cytotoxicity against human PC3 cells at 50 uM after 72 hrs by MTT assay; assay type: functional, cell-based; summary of the method: as §3
[25] = Cytotoxicity against human NTUB1 cells after 72 hrs by MTT assay; assay type: functional, cell-based; settings: NTUB1, 72 h; summary of the method: as §3
[26] = system: NTUB1; test: Increase in intracellular reactive oxygen species level in human NTUB1 cells at 20 uM after 24 hrs in presence of 1 mM N-acetyl-cysteine by DCFH-DA staining; assay type: functional, cell-based; summary of the method: as §2
[27] = system: NTUB1; test: Increase in intracellular reactive oxygen species level in human NTUB1 cells at 20 uM after 48 hrs by DCFH-DA staining; assay type: functional, cell-based; summary of the method: as §2
[28] = Cell cycle arrest in human NTUB1 cells assessed as accumulation at G2/M phase at 20 uM after 48 hrs using propidium iodide staining by flow cytometry; assay type: functional, cell-based; summary of the method: as §1

SMILES: C=C(C)[C@@H]1CC[C@]2(C)[C@H](CC=C3[C@@H]4[C@@H](C)[C@H](C)CC[C@]4(C(=O)O)CC[C@]32C)[C@@]1(C)CCC(=O)O
- Activity [1]: 23.7%
- Activity [2]: 5.12%
- Activity [3]: 25.75%
- Activity [4]: 41.3%
- Activity [5]: 13.1%
- Activity [6]: 20.6%
- Activity [7]: Active
- Activity [8]: 11.1%
- Activity [9]: 52.2%
- Activity [10]: 10.9%
- Activity [11]: 52.2%
- Activity [12]: 21.68%
- Activity [13]: Active
- Activity [14]: Active
- Activity [15]: 3.05%
- Activity [16]: Active
- Activity [17]: 66.4%
- Activity [18]: Active
- Activity [19]: inactive
- Activity [20]: Active
- Activity [21]: Active
- Activity [22]: 6.9%
- Activity [23]: 14%
- Activity [24]: Active
- IC50 [25]: 25.5 µM
- Activity [26]: inactive
- Activity [27]: Active
- Activity [28]: 16.6%
